Source: ChEMBL document CHEMBL3603766, “Structure-activity studies of Wnt/β-catenin inhibition in the Niclosamide chemotype: Identification of derivatives with improved drug exposure” (Bioorg Med Chem, 2015)
Active and inactive are the calls of the source. No cut-off for these calls is given here.

How the values were obtained:
U2OS = assay: Inhibition of Wnt/beta-catenin in human U2OS cells assessed as internalization of frizzled-GFP at 12.5 uM after 6 hrs by confocal microscopic analysis; assay type: cell-based
How it was run: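 U2OS cells stably expressing Frizzled1-GFP, plated 24 h, then exposed to 12.5 μM compound or DMSO for 6 h at 37 °C. Fixed with 4% paraformaldehyde and imaged by confocal microscopy (488 nm excitation). Punctate scored blind twice on a 0–5 scale against DMSO control.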

HCT-116 [1] = assay: Cytotoxicity against human HCT116 cells assessed as growth inhibition up to 10 uM after 72 hrs by MTS assay; assay type: functional, cell-based
How it was run: (§1)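 HCT116 colon cancer cells seeded at 5000 cells/well, exposed to compound at 0.04–10 μM for 72 h, then read by colorimetric MTS. Viability normalized to DMSO set at 100%. IC50 from curve fit, mean ± SEM, n = 3.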

HEK293 = assay: Inhibition of Wnt/beta-catenin in HEK293 cells assessed as inhibition of Wnt3A-stimulated TOPFlash activity after 8 hrs; assay type: cell-based; settings: Homo sapiens, HEK293, 8 h
How it was run: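 HEK293 cells stably carrying p8xTOPFlash and Renilla pRL-TK, seeded at 100% confluency. Cells given Wnt-3A conditioned medium (from L Wnt-3A cells) containing compound (0.04–10 μM) or DMSO for 8 h. Lysed and read by dual luciferase, firefly normalized to Renilla, Wnt3A+DMSO = 100%. IC50 fit, mean ± SEM, n ≥ 2.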

Plasma [2] = assay: Drug uptake in plasma of CD1 mouse at 200 mg/kg, po by LC/MS-MS analysis; assay type: ADME, organism-based; settings: in vivo
How it was run: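 CD1 mice gavaged at 200 mg/kg with a solution (20 mg/ml) in 90% PEG 300 / 10% 1-methyl-2-pyrrolidinone. Blood sampled predose and at 0.25, 0.5, 1, 2, 4, 8 h. Plasma analyzed by LC/MS–MS, including for a potential active metabolite.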

HCT-116 [3] = assay: Cytotoxicity against human HCT116 cells assessed as growth inhibition after 72 hrs by MTS assay; assay type: functional, cell-based; settings: HCT-116, 72 h; how it was run: as §1
[4] = Half life in Sprague-Dawley rat at 2 mg/kg, iv; assay type: ADME, organism-based; settings: in vivo
[5] = Total clearance in Sprague-Dawley rat at 2 mg/kg, iv; assay type: ADME, organism-based; settings: in vivo
[6] = Oral bioavailability in Sprague-Dawley rat at 5 mg/kg; assay type: ADME, organism-based; settings: in vivo
[7] = Volume of distribution at steady state in Sprague-Dawley rat at 2 mg/kg, iv; assay type: ADME, organism-based; settings: in vivo
[8] = Distribution coefficient, log D of the compound at pH 7; assay type: physicochemical; settings: octanol/water
Plasma [9] = assay: Drug level in CD1 mouse plasma treated with DK-520 at 200 mg/kg, po measured for 24 hrs by LC/MS-MS analysis; assay type: ADME, organism-based; settings: in vivo
How it was run: (§2)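 CD1 mice given prodrug orally as a solution in corn oil (20 mg/ml) at 200 mg/kg. Niclosamide in plasma quantified by LC/MS–MS, reported as ng/mL, mean ± SEM.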

[10] = Lipophilicity, log P of the compound at pH <=4; assay type: physicochemical; settings: octanol/water
[11] = Cytotoxicity against human breast cancer cells assessed as growth inhibition after 72 hrs by Cell Titer Glo Assay; assay type: functional, cell-based; settings: Cancer cell lines, pooled result: one value given for 7 cell lines, strains, targets or settings
Mus musculus [12] = assay: Half life in CD1 mouse assessed as niclosamide at 200 mg/kg, po measured for 24 to 48 hrs; assay type: ADME, organism-based; settings: in vivo; how it was run: as §2
Mus musculus [13] = assay: Tmax in CD1 mouse assessed as niclosamide at 200 mg/kg, po; assay type: ADME, organism-based; settings: in vivo; how it was run: as §2
Mus musculus [14] = assay: Tlast in CD1 mouse assessed as niclosamide at 200 mg/kg, po; assay type: ADME, organism-based; settings: in vivo; how it was run: as §2
Mus musculus [15] = assay: AUClast in CD1 mouse assessed as niclosamide at 200 mg/kg, po; assay type: ADME, organism-based; parameters: dose 200 mg/kg, route oral, time 0 - last; settings: in vivo; how it was run: as §2
Mus musculus [16] = assay: Toxicity in NOD/SCID mouse assessed as change in behavior at 200 mg/kg, po administered 6 days a week for 3 weeks; assay type: organism-based; settings: in vivo
How it was run: (§3)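 NOD/SCID mice dosed orally with 200 mg/kg in corn oil, or corn oil vehicle, 6 days a week for 3 weeks. Observed throughout for side effects and behavior. Body weight taken on the first dosing day (week 0) and on the day after the last dose (week 3).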

Mus musculus [17] = assay: Half life in CD1 mouse assessed as niclosamide at 200 mg/kg, po measured for 45 to 240 mins; assay type: ADME, organism-based; settings: in vivo; how it was run: as §2
Plasma [18] = assay: Drug metabolism in CD1 mouse plasma assessed as niclosamide production at 200 mg/kg, po measured for 24 hrs by LC/MS-MS analysis; assay type: ADME, organism-based; settings: in vivo; how it was run: as §2
Mus musculus [19] = assay: Cmax in CD1 mouse assessed as niclosamide at 200 mg/kg, po; assay type: ADME, organism-based; parameters: dose 200 mg/kg, route oral; settings: in vivo; how it was run: as §2
Mus musculus [20] = assay: Toxicity in NOD/SCID mouse assessed as change in body weight at 200 mg/kg, po administered 6 days a week for 3 weeks; assay type: organism-based; settings: in vivo; how it was run: as §3
Mus musculus [21] = assay: Clast in CD1 mouse assessed as niclosamide at 200 mg/kg, po; assay type: ADME, organism-based; settings: in vivo; how it was run: as §2

Row | SMILES | inhibition (U2OS) | IC50 (HEK293) [nM] | also measured
1 | O=C(Nc1c(Cl)cccc1Cl)c1cc(Cl)ccc1O | inactive | > 12000 | growth inhibition (GI) (HCT-116 [1]): inactive
2 | CN(C(=O)c1cc(Cl)ccc1O)c1ccc(C(F)(F)F)cc1 | inactive | > 12000 | 
3 | NC(=O)c1ccc(NC(=O)c2cc(Cl)ccc2O)cc1 | inactive | > 12000 | 
4 | CS(=O)(=O)c1ccc(NC(=O)c2cc(Cl)ccc2O)c(Cl)c1 | inactive | 7660 | 
5 | O=C(Nc1ccccc1)c1cc(Cl)ccc1O | inactive | 11800 | 
6 | O=S(=O)(Nc1ccc(C(F)(F)F)cc1Cl)c1cc(Cl)ccc1O | inactive | 2570 | 
7 | O=C(Nc1ccc(Cl)cc1)c1cc(Cl)ccc1O | Active | 1300 | 
8 | O=C(Nc1ccccc1Cl)c1cc(Cl)ccc1O | inactive | 3050 | 
9 | O=C(Nc1ccc(F)cc1)c1cc(Cl)ccc1O | inactive | 3840 | 
10 | O=C(c1ccccc1)c1ccc(NC(=O)c2cc(Cl)ccc2O)cc1 | inactive | 15000 | 
11 | O=C(Nc1cccc(Cl)c1)c1cc(Cl)ccc1O | Active | 1650 | 
12 | O=C(Nc1ccc([N+](=O)[O-])cc1)c1cc(Cl)ccc1O | Active | 990 | 
13 | CC(=O)Oc1ccc(Cl)cc1C(=O)Nc1ccc(C(F)(F)F)cc1Cl | Active | 320 | 
14 | O=C(Nc1ccc(F)c(Cl)c1)c1cc(Cl)ccc1O | Active | 1210 | 
15 | O=c1oc2ccc(Cl)cc2c(=O)n1-c1ccc(C(F)(F)F)cc1Cl | Active | 330 | Drug uptake (Plasma [2]): Active; IC50 (HCT-116 [3]): 550 nM
16 | O=C(Nc1cc(Cl)cc(Cl)c1)c1cc(Cl)ccc1O | Active | 700 | 
17 | O=C(Nc1ccc(C(F)(F)F)cc1)c1cc(Cl)ccc1O | Active | 290 | IC50 (HCT-116 [3]): 670 nM
18 | O=c1oc2ccc(Cl)cc2c(=O)n1-c1ccc([N+](=O)[O-])cc1Cl |  | 370 | 

Row | SMILES | inhibition (U2OS) | IC50 (HEK293) [nM] | also measured
19 | O=C(Nc1cc(Cl)ccc1O)c1ccc([N+](=O)[O-])cc1 |  | > 12000 | 
20 | O=C(Nc1ccc(Cl)cc1Cl)c1cc(Cl)ccc1O | Active | 420 | half-life [4]: 2.6 h; clearance [5]: 27 mL/min/kg; bioavailability [6]: 12%; Vd [7]: 0.3 L/kg; IC50 (HCT-116 [3]): 1180 nM
21 | O=C(Nc1ccc(F)cc1Cl)c1cc(Cl)ccc1O | Active | 1410 | 
22 | O=C(Nc1ccccc1)c1ccc(NC(=O)c2cc(Cl)ccc2O)cc1 | inactive | 32900 | 
23 | CC(=O)c1ccc(NC(=O)c2cc(Cl)ccc2O)cc1 | inactive | 6420 | 
24 | O=C(Nc1cccc(C(F)(F)F)c1)c1cc(Cl)ccc1O | Active | 890 | 
25 | O=C(Nc1ccc([N+](=O)[O-])cc1Cl)c1cc(Cl)ccc1O [NICLOSAMIDE] | Active | 340 | logD [8]: 4.48; Drug metabolism (Plasma [9]): metabolite_detected; clearance [5]: 20 mL/min/kg; logP [10]: 5.95; Drug uptake (Plasma [2]): Active; bioavailability [6]: 10%; Vd [7]: 0.9 L/kg; IC50 [11]: 130 nM; IC50 (HCT-116 [3]): 450 nM
26 | CCOC(=O)Oc1ccc(Cl)cc1C(=O)Nc1ccc(C(F)(F)F)cc1Cl | Active | 340 | IC50 (HCT-116 [3]): 510 nM
27 | O=c1oc2ccc(Cl)cc2c(=O)n1-c1ccc(C(F)(F)F)cc1 | Active | 320 | 
28 | O=C(Nc1ccc(C(F)(F)F)cc1Cl)c1cc(Cl)ccc1O | Active | 560 | half-life [4]: 3.7 h; clearance [5]: 39 mL/min/kg; bioavailability [6]: 15%; Vd [7]: 1.1 L/kg; IC50 (HCT-116 [3]): 540 nM
29 | O=C(Nc1ccc(Cl)c(Cl)c1)c1cc(Cl)ccc1O | Active | 730 | 
30 | O=C(Nc1c(F)cccc1F)c1cc(Cl)ccc1O |  | > 12000 | 
31 | O=C(Nc1ccc(F)cc1F)c1cc(Cl)ccc1O | inactive | 4020 | 
32 | O=C(NCc1ccc(C(F)(F)F)cc1)c1cc(Cl)ccc1O | inactive | 15100 | 
33 | O=C(Nc1ccc(C(F)(F)F)cc1F)c1cc(Cl)ccc1O | Active | 550 | 
34 | CCCCCCCC(=O)Oc1ccc(Cl)cc1C(=O)Nc1ccc([N+](=O)[O-])cc1Cl | Active | 230 | t1/2 (Mus musculus [12]): 12.2 h; Tmax (Mus musculus [13]): 0.75 h; Tlast (Mus musculus [14]): 72 h; AUClast (Mus musculus [15]): 22400 ng·h/mL; Activity (Mus musculus [16]): Non-toxic; t1/2 (Mus musculus [17]): 0.69 h; Drug metabolism (Plasma [18]): metabolite_detected; Cmax (Mus musculus [19]): 6100 ng/mL; Activity (Mus musculus [20]): Non-toxic; IC50 (HCT-116 [3]): 610 nM; Clast (Mus musculus [21]): 49 ng/mL
35 | O=C(Nc1cc(Cl)ccc1Cl)c1cc(Cl)ccc1O | Active | 750 | 
36 | O=C(NC(=O)c1cc(Cl)ccc1O)c1ccc(C(F)(F)F)cc1 | inactive | > 12000 | 
